These results are taken from ChEMBL document CHEMBL2021795, “Novel epigallocatechin gallate (EGCG) analogs activate AMP-activated protein kinase pathway and target cancer stem cells” (2012).

Assay [1] concerns MDA-MB-231. As to the kind of experiment: Induction of AMPKalpha phosphorylation at T172 residue in human MDA-MB-231 cells at 20 uM after 3 hrs by Western blotting analysis relative to control. The assay is classed as cell-based. The method, boiled down:
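MDA-MB-231 cells in DMEM/F12 (1:1) with 10% FBS at 37°C, 5% CO2. Compounds were given at 20 μM, metformin at 10 mM, for 3 h. Whole-cell lysates were run on SDS–PAGE, blotted to nitrocellulose and probed for phospho-AMPKα (T172), with ECL detection. Phospho-AMPKα was normalized to β-actin.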

Assay [2] concerns MDA-MB-231. As to the kind of experiment: Inhibition of mammosphere formation in human MDA-MB-231 cells at 20 uM after 7 days by inverted phase-contrast microscopy. The assay is classed as functional. Conditions: MDA-MB-231, 168 h. The method, boiled down: (§1)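 Single MDA-MB-231 cells were seeded at 1,000 cells/well in ultra-low-attachment 6-well plates. Sphere medium was DMEM/F12 1:1 with B-27, N-2 and penicillin/streptomycin, topped up every 3–4 days. Cells were exposed to compounds or metformin for 7 days. Spheres were collected by centrifugation (300 g, 5 min) and counted under an inverted phase-contrast microscope. Mean of three experiments.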

A short description of assay [3]: Activation of AMPKalpha in human MDA-MB-231 cells assessed as suppression of mTOR pathway measuring decrease in p70-S6K T389 phosphorylation at 5 to 40 uM after 3 hrs by Western blotting analysis relative to control. The format is cell-based.
The test system of assay [4] is MDA-MB-231. As to the kind of experiment: Antiproliferative activity against human MDA-MB-231 cells after 24 hrs by MTT assay. The format is functional, cell-based. The method, boiled down:
(§2)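 MDA-MB-231 cells were grown in 96-well plates to 70–80% confluency. Compounds or metformin were added for 24 h at 37°C, then MTT read-out. Samples were run in triplicate in three independent experiments. Data are mean ± SD, expressed as percent of untreated control (100%).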

In assay [5] the test system is MDA-MB-231. As to the kind of experiment: Cytotoxicity against human MDA-MB-231 cells assessed as CD44+high/CD24-low cells after 48 hrs by FACS-flow cytometry (reference value: 45%). The format is functional, cell-based. The method, boiled down: (§3)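 MDA-MB-231 cells were cultured 5 days on low-adherent plates in sphere medium. Spheres were dissociated with accutase (37°C, 5 min), reseeded and treated with compounds for 48 h. Cells were detached with 0.02% EDTA/PBS and stained with anti-CD44-FITC and anti-CD24-PE or isotype controls for 30 min at 4°C in the dark. The CD44high/CD24low fraction was measured by flow cytometry. Mean of three experiments.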

For assay [6], the system named is MDA-MB-231. As to the kind of experiment: Activation of AMPKalpha in human MDA-MB-231 cells assessed as increase in Raptor S792 phosphorylation after 3 hrs by Western blotting analysis relative to control. The assay is classed as cell-based. The method, boiled down: (§4)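 MDA-MB-231 cells grown in DMEM/F12 (1:1) with 10% FBS, penicillin/streptomycin at 37°C, 5% CO2. Exposed to compounds over a concentration series for 3 h. Whole-cell extracts were separated by SDS–PAGE and transferred to nitrocellulose. Blots were probed with the indicated antibodies (p-AMPKα, p-Raptor, p21, β-actin) and detected by ECL. p-AMPKα was normalized to β-actin.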

For assay [7], the system named is MDA-MB-231. As to the kind of experiment: Inhibition of mammosphere formation in human MDA-MB-231 cells at 10 uM after 7 days by inverted phase-contrast microscopy. The format is functional. The following applies: MDA-MB-231, 168 h. The method, boiled down:
as §1

For assay [8], the system named is MDA-MB-231. As to the kind of experiment: Induction of AMPKalpha-mediated up-regulation of p21 in human MDA-MB-231 cells at 5 to 40 uM after 3 hrs by Western blotting analysis relative to control. The format is cell-based. The method, boiled down:
as §4

Assay [9] has as its system MDA-MB-231. As to the kind of experiment: Induction of AMPKalpha phosphorylation at T172 residue in human MDA-MB-231 cells after 3 hrs by Western blotting analysis relative to control. The assay is classed as cell-based. The method, boiled down: as §4
For assay [10], the system named is MDA-MB-231. As to the kind of experiment: Cytotoxicity against human MDA-MB-231 cells assessed as CD44+high/CD24-low cells at 20 uM after 48 hrs by FACS-flow cytometry (reference value: 45%). The assay is classed as functional. The method, boiled down: as §3
Assay [11] relates to MDA-MB-231. As to the kind of experiment: Cytotoxicity against human MDA-MB-231 cells assessed as CD44+high/CD24-low cells at 10 uM after 48 hrs by FACS-flow cytometry (reference value: 45%). The assay is classed as functional. The method, boiled down: as §3
Assay [12] concerns MDA-MB-231. As to the kind of experiment: Inhibition of mammosphere formation in human MDA-MB-231 cells at 5 mM after 7 days by inverted phase-contrast microscopy. The format is functional. The following applies: MDA-MB-231, 168 h. The method, boiled down: as §1
For assay [13], the system named is MDA-MB-231. As to the kind of experiment: Induction of AMPKalpha phosphorylation at T172 residue in human MDA-MB-231 cells at 10 mM after 3 hrs by Western blotting analysis relative to control. The format is cell-based. The method, boiled down: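 MDA-MB-231 human breast cancer cells grown in DMEM/F12 (1:1) with 10% FBS, penicillin and streptomycin at 37°C, 5% CO2. Treated for 3 h, then whole-cell extracts separated by SDS–PAGE, blotted to nitrocellulose and detected by ECL. Phospho-AMPKα (T172) band normalized to β-actin.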

The subject of assay [14] is MDA-MB-231. As to the kind of experiment: Inhibition of mammosphere formation in human MDA-MB-231 cells at 10 mM after 7 days by inverted phase-contrast microscopy. The assay is classed as functional. Conditions: MDA-MB-231, 168 h. The method, boiled down: as §1
For assay [15], the system named is MDA-MB-231. As to the kind of experiment: Antiproliferative activity against human MDA-MB-231 cells at 1 to 20 mM after 24 hrs by MTT assay. The assay is classed as functional, cell-based. The method, boiled down:
as §2

Molecules are shown by their SMILES. The source made the active and inactive calls. The calls are words filed in the database; no cut-off is given here.

`CC(=O)Oc1cc(OC(C)=O)c2c(c1)O[C@H](c1cc(OC(C)=O)c(OC(C)=O)c(OC(C)=O)c1)[C@H](OC(=O)c1cc(OC(C)=O)c(OC(C)=O)c(OC(C)=O)c1)C2`: the fold change (FC) with MDA-MB-231 [1] was 3.9.

As to `O=C(O[C@H]1Cc2ccccc2C[C@H]1OC(=O)c1cc(O)c(O)c(O)c1)c1cc(O)c(O)c(O)c1`, in the assay with MDA-MB-231 [1], the fold change (FC) stood at 5.1.

In the assay on MDA-MB-231 [2], `Nc1ccc(C(=O)O[C@H]2Cc3ccccc3C[C@H]2OC(=O)c2ccc(N)cc2)cc1` registered an inhibition at 20 µM of 73.3%. In the assay on MDA-MB-231 [1], the fold change (FC) was 13.7. For the same molecule, the outcome (in assay [3]; in the assay with MDA-MB-231 [8]) was Active. In addition, the Activity result in the assay with MDA-MB-231 [4] is “Dose-dependent effect”; with MDA-MB-231 [5], “Dose-dependent effect”; with MDA-MB-231 [6], “Dose-dependent effect”; in the assay on MDA-MB-231 [9] it was “Dose-dependent effect”; in the assay on MDA-MB-231 [10], 13.9%; with MDA-MB-231 [11], 25.6%. The inhibition at 10 µM in the assay on MDA-MB-231 [7] worked out at 52.2%.

`O=C(O[C@@H]1Cc2c(O)cc(O)cc2O[C@@H]1c1cc(O)c(O)c(O)c1)c1cc(O)c(O)c(O)c1` [EPIGALOCATECHIN GALLATE] displayed an inhibition at 20 µM in the assay with MDA-MB-231 [2] of 51.3%. The fold change (FC) with MDA-MB-231 [1] was 3.9. The outcome in the assay on MDA-MB-231 [4] was Active. Further, testing at 10 µM with MDA-MB-231 [7] gave an inhibition of 20.1%.

Take `O=C(O[C@H]1Cc2ccccc2C[C@H]1OC(=O)c1cc(O)c(Br)c(O)c1)c1cc(O)c(Br)c(O)c1`: in the assay on MDA-MB-231 [2], the inhibition at 20 µM came out at 66.7%. In the assay on MDA-MB-231 [1], this molecule displayed a fold change (FC) of 13.5. The result (in [3]; with MDA-MB-231 [8]) was Active. Moreover, the Activity entry with MDA-MB-231 [4] was “Dose-dependent effect”; with MDA-MB-231 [5] it was “Dose-dependent effect”; with MDA-MB-231 [6] it was “Dose-dependent effect”; with MDA-MB-231 [9] it was “Dose-dependent effect”; in the assay on MDA-MB-231 [10], 18%; with MDA-MB-231 [11], 30.5%. In the assay on MDA-MB-231 [7], this molecule returned an inhibition at 10 µM of 45.1%.

In the assay on MDA-MB-231 [1], `CC(=O)Nc1ccc(C(=O)O[C@H]2Cc3ccccc3C[C@H]2OC(=O)c2ccc(NC(C)=O)cc2)cc1` showed a fold change (FC) of 6.

In the assay with MDA-MB-231 [12], `CN(C)C(=N)NC(=N)N` [METFORMIN] came in with an inhibition at 5000 µM of 41.4%. Moreover, the fold change (FC) with MDA-MB-231 [13] is 6.3. In addition, 10000 µM produced 67.6% inhibition in the assay with MDA-MB-231 [14]. Besides, the result in the assay on MDA-MB-231 [15] was Active.

For the molecule `O=C(O[C@H]1Cc2ccccc2C[C@H]1OC(=O)c1cc(O)cc(O)c1)c1cc(O)cc(O)c1`, in the assay with MDA-MB-231 [1], the fold change (FC) is 5.1.
